Measurements taken from ChEMBL document CHEMBL4513216, “Probing the Open Global Health Chemical Diversity Library for Multistage-Active Starting Points for Next-Generation Antimalarials” (ACS Infect Dis, 2020).

Assay: Toxicity liver stage against HepG2, at 10uM
Format: cell-based
Design: test concentration 10 uM, cell line HepG2-A16-CD81EGFP
Conditions: human, HepG2-A16-CD81EGFP cells; read-out: INHIBITION
In short: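 Uninfected HepG2-A16-CD81EGFP cells, 3 × 10^3 per well, 1536-well, plated on prespotted compound at 10 μM final, parasite-free screening media added to match infected plates; puromycin 10 μM positive, DMSO 0.5% negative; run in parallel with 48 h PbLuc assay at 37 °C, 5% CO2; viability by CellTiter-Glo luminescence, normalized to controls.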

Structure (SMILES) | cytotoxicity at 10 µM
FC(F)(F)c1ccc2nc([C@H]3CCN(C4CCOCC4)C3)[nH]c2c1 | 0.354%
CNC(=O)c1nc(COc2ccc3c(c2)OCO3)no1 | 2.03%
COc1ccc(-c2c(C(C)C)nn3c(=N)c(C#N)n[nH]c23)cc1 | -12.2%
Cn1nc(C(=O)NCc2ccc(Cl)cc2)c2c1CCS(=O)(=O)C2 | 5.01%
Cc1nc(N2CCC(C)CC2)ncc1-c1cc(O)nc(N2CCCC2)n1 | 9.82%
Cn1nc(C(=O)NC2CCCCC2)cc1NC(=O)C1CC1 | -3.97%
Cc1nn(C)c(C)c1CN(C)S(=O)(=O)c1c(C)n[nH]c1C | -2.32%
Cc1cc(C)nc(N2CCCC(C)(c3[nH]ncc3C(=O)N(C)C)C2)n1 (stereo not drawn) | 7.42%
Cn1ccnc1C(O)c1ccccc1N1CCN(Cc2ccsc2)CC1 (stereo not drawn) | 3.19%
NCc1cnn(-c2ccccc2C(=O)NCc2ccccn2)c1 | -19.9%
Cc1cc(C(=O)N2Cc3ccccc3OC3(CCOCC3)C2)nc(N)n1 | -0.928%
O=C(NC1CC1)C1CCc2nnc(C3CC3)n21 (stereo not drawn) | 11.2%
CC(C)(C)C(=O)N1CCC2(CNS(=O)(=O)c3cnccc3O2)C1 (stereo not drawn) | 10.2%
Cc1cc(C)cc(OCCNC(=O)C(C)Sc2nncn2C)c1 (stereo not drawn) | -46.3%
CCc1ccc2c(c1)C(CCNC(=O)Cc1ccc(F)cc1)C(=O)N2 (stereo not drawn) | -44.3%
CS(=O)(=O)CCC(=O)Nc1nccn1Cc1ccccc1Cl | -5.98%
Cn1cc(NC(=O)c2cccc(-n3cnnn3)c2)cn1 | 5.39%
N#CC1COCCN1C(=O)c1ccc2cc[nH]c2c1 (stereo not drawn) | 7.75%
CCOc1nnc(CN2CCN(CCOC)CC2)s1 | -12.1%
CCc1ccc(N2CCC(NS(=O)(=O)N(CC)CC)CC2)cc1 | 0.243%
Cc1noc(C)c1CN(C)C(=O)NC(C)Cc1ccco1 (stereo not drawn) | 11.3%
CC1COCCN1C(=O)c1cnccn1 (stereo not drawn) | -4.36%
Cc1nn(C)c(Cl)c1C1CCCN1CC(=O)NC1CCCC1 (stereo not drawn) | -3.78%

Structure (SMILES) | cytotoxicity at 10 µM
Clc1cccc(CNC2CCN(CCc3ccncc3)CC2)c1 | -5.62%
COc1cc(CN(C)C(=O)NCCNC(=O)C2CC2)ccc1SC | -3.73%
CC(NCc1ccco1)c1nnc2n1CCCC2 (stereo not drawn) | -2.34%
CC(=O)c1cccc(NC(=O)CN2CCCC(C3OCCO3)C2)c1 (stereo not drawn) | -3.28%
CN(CC(=O)Nc1cccnc1)CC1CCCN1c1cccnn1 (stereo not drawn) | 2.66%
CC(Sc1nnnn1C1CCOCC1)C(F)(F)F (stereo not drawn) | 11.5%
CN(C1CCc2ccccc2C1)S(C)(=O)=O (stereo not drawn) | -3.78%
CCOCCOC(C)C(=O)NCc1cn2cc(Cl)ccc2n1 (stereo not drawn) | 8.82%
Cc1ncsc1C(=O)N1CCN(CCC(C)C)CC1 | 9.34%
CCc1ncc2c(n1)CN(Cc1nc3c(F)cccc3[nH]1)CC2 | 19%
OC(COCc1ccccc1)CSc1nnc(C2CC2)n1C1CC1 (stereo not drawn) | 4.93%
CC(C)(C)Cc1nnc(NCc2ccsc2)o1 | -5.36%
CCCc1cc(N2CCCC2Cn2nc(C)nc2C)n2ncnc2n1 (stereo not drawn) | -0.82%
Cn1cc(Br)cc(NC(=O)Cc2cccs2)c1=O | 2.14%
O=C(NCCNc1cnccn1)c1scnc1Cl | 8.11%
COc1cccc(OCC(=O)N(C)c2cccnc2)c1 | -2.66%
CN(CC(F)(F)F)C(=O)CNC(=O)N1CCCC(N(C)C)C1 (stereo not drawn) | -7.91%
Cc1cc(C(N)=O)c2c(Br)cccc2n1 | 1.09%
COC(=O)CN(C)Cc1cc(Br)cs1 | -2.45%
Cc1nc(NC(=O)OC(C)(C)C)sc1C#N | -10%
COc1cccc(C(O)CN2CCN(C(=O)c3ccsc3)CC2)c1 (stereo not drawn) | -48.1%
N#CCCCN1CCCC1Cc1ccccc1 (stereo not drawn) | -45.4%
O=C(CCc1ccc(F)cc1)NCc1ccnc(NC2CC2)c1 | -8.78%

Structure (SMILES) | cytotoxicity at 10 µM
CC1CN(Cc2cccc(C#N)c2)CCN1c1ccc2nncn2n1 (stereo not drawn) | 9.56%
CNC(=O)c1cnc(/C=C/c2cc(OC)c(OC)c(OC)c2)s1 | -15.5%
CN(Cc1ccc(C#N)cc1)Cc1noc(C(C)(C)C)n1 | -2.09%
Cc1cnn(CC(C)NCc2nc(-c3ccco3)no2)c1 (stereo not drawn) | -16%
CO[C@@H]1CO[C@@]2(CCCN(C(=O)C3CC=CC3)C2)C1 | -105%
CCN1CCC2(CC1)CC(CC(=O)N(C)C)c1ccc(F)cc12 (stereo not drawn) | -98.6%
O=C(C1CCOCC1)N1C[C@H]2CCC[C@@]2(COCc2ccccn2)C1 | -112%
Cn1nnc2c1CCN(S(C)(=O)=O)C2COCc1ccccc1 (stereo not drawn) | -100%
O=C(c1cccs1)N1CCc2ncnc(C3CCOC3)c2CC1 (stereo not drawn) | -85.4%
CC(C)c1noc(-c2ccc(NCCCN3CCCC(O)C3)nc2)n1 (stereo not drawn) | -6.87%
COc1cc(-c2cc(C3CCOC3)c(C#N)c(N)n2)ccc1O (stereo not drawn) | -0.412%
CCOc1ccc(-n2nc(C)c(CC(C)=O)c2C)cc1C(N)=O | 7.09%
O[C@@H]1CN(CC2CC2)CC[C@H]1N1CCN(c2ccccc2F)CC1 | -50.3%
CC1(C)CNC(=O)c2nc(CCN3CCC(O)CC3)[nH]c2C1 | -10.4%
CC1(C)CC(C(=O)N2CCC3(CCC(=O)N(C4CC4)C3)CC2)CCO1 (stereo not drawn) | 0.868%
Cc1cnc(-n2cnnc2)c(-c2cccc3c2CCNC3)c1 | 17.7%
CCc1ccc(CN(C/C=C/c2ccccc2)CCOC)nc1 | 10.2%
CN(C)c1cnn(CC(=O)N2CCN(c3ccccc3)CC2)c(=O)c1 | -13.8%
CCc1nn(C)c(Cl)c1CN1CCCC2(CC1)CN(C)C(=O)O2 (stereo not drawn) | 5.63%
CCc1nc(N2CCN(c3ncccc3C#N)CC2)c2cnn(C)c2n1 | 10.8%
Cc1nc(C2CCCNC2)cc(N2CCc3nc(N)sc3C2)n1 (stereo not drawn) | -47.4%
CCCN1CCN(Cc2cccc(OC)c2)[C@H]2CS(=O)(=O)C[C@H]21 | -8.15%
COc1ccc(C(C(=O)O)N(C)CCN2CCCC2)c(C)c1 (stereo not drawn) | 3.41%

Structure (SMILES) | cytotoxicity at 10 µM
CC[C@H](Nc1nc(C(C)C)nc2c1cnn2C)c1ccccc1 | -47.5%
Cc1c[nH]c(C(=O)N2CCn3nc(C(=O)NC4CC4)cc3C2)n1 | -2.66%
CCCC1(NC(=O)C(c2ccc(F)cc2)N(C)C)CC1 (stereo not drawn) | -37.1%
Cc1cc(C(F)(F)F)cc(N2C[C@@H](CN3CCOCC3)[C@@H](CO)C2)n1 | -6.02%
COc1ccc(-n2cccn2)c(CN2CCC3(CCNCC3)C2)c1 | 0.0652%
CCc1noc(CN(CC)C(=O)C2CC(=O)N(Cc3ccncc3)C2)n1 (stereo not drawn) | 18.2%
c1ccc2c(CC3CN(Cc4nccs4)CCO3)cccc2c1 (stereo not drawn) | 1.31%
CNc1ccnc(NCC(=O)Nc2cc(C)ccc2OC)n1 | -2.9%
CCc1nc2c(c(NC3CCC3)n1)CCN(C(=O)CO)CC2 | 5.42%
CCOCc1nc2c(c(NC(CC)c3cccnc3)n1)CCNCC2 (stereo not drawn) | -4.28%
Cn1cccc1C(=O)N1CCC2(CCCN(CC3CCC3)C2=O)C1 (stereo not drawn) | -2.6%
COc1ccccc1N1CCN(C(=O)Cn2nc(C)cc2C)CC1(C)C | 9.62%
COc1ccc(C(=O)N2CCCCC2c2ccccn2)c(OC)n1 (stereo not drawn) | -0.649%
O=C(COCC1CCCO1)N1CCCN(Cc2ccccc2F)CC1 (stereo not drawn) | 2.86%
CCN(CC)C(=O)[C@@H]1C[C@@H](n2cc(-c3cccc(OC)c3)nn2)CN1 | -5.98%
Cc1ccc(-c2ncc(C(=O)N3CCCC(CCN)C3)c(O)n2)cc1 (stereo not drawn) | -7.98%
Cc1nccn1-c1cccc(C2CCCN2S(=O)(=O)N(C)C)n1 (stereo not drawn) | 3.44%
N#CCCNC(=O)CN1CC(n2cccn2)C1 | -7.29%
CC(CNC(=O)c1ccc(=O)[nH]n1)N1CCc2ccccc21 (stereo not drawn) | -8.93%
COC(=O)CCc1c(C)nc2cc(O)nn2c1C | -7.18%
CCN(C(=O)Nc1cccnc1OC)C1CC1 | -9.11%
CC(C)n1ncc2cc(NC(=O)N3CCC(N4CCCC4)C3)cnc21 (stereo not drawn) | -8.58%
CN(Cc1nc(C2CC2)no1)C1CCCN(c2cccnn2)C1 (stereo not drawn) | -6.62%

Structure (SMILES) | cytotoxicity at 10 µM
Cc1ccc(NC2CCN(C(=O)COCC(F)(F)F)CC2)nn1 | 6.38%
CC(C)CCC(=O)NC(C)c1nnc2n1CCCCC2 (stereo not drawn) | -7.76%
Cc1nc(CN2CCCC2c2ccsc2)nc2ccccc12 (stereo not drawn) | 0.89%
COCCC(=O)N1CCc2c(CNc3ncccn3)cncc2C1 | 9.05%
CCC(CN1CCCC1)NC(=O)C1(c2cccc(F)c2)CC1 (stereo not drawn) | -5.72%
OCC1CCC2(CC1)CN(Cc1ccccc1F)Cc1ccccc1O2 (stereo not drawn) | 3.68%
Cc1cccc(CN(Cc2ccc(C)o2)C2CC(C)(C)NC(C)(C)C2)n1 | -2.42%
O=C1COC2(CCN(Cc3ccoc3)CC2)CN1c1ccsc1 | 3.09%
CN(C)C(=O)[C@H]1C[C@H]2OCC[C@H]2N(Cc2ccc(F)cc2)C1 | -76.1%
Cc1cccc(CN2CCc3ncnc(-c4ccsc4)c3CC2)n1 | -78.2%
CC1c2ncc(CN3CCN(C)CC3)n2CCN1Cc1ccccn1 (stereo not drawn) | -0.23%
O=C(NC1CCC1)[C@@H]1CCO[C@@H]2CCN(CCc3ccccc3)C[C@H]21 | -7.24%
O=C(NCc1ccccc1)c1nc2c(o1)CN(C(=O)c1cccnc1)C2 | -76.9%
CN(C)C(=O)N1CCC2(CCCN(Cc3cnn(C)c3)C2)C1 (stereo not drawn) | 4.91%
Cn1ccc(CN2CCCC23CCN(Cc2ccccc2F)CC3)n1 | -104%
O=C(N1CCOCC1)[C@@]12CCO[C@@H]1CCN(CC1CCCC1)C2 | -0.385%
CCOCC1CN(Cc2cnn(C)c2)Cc2c1cnn2CC (stereo not drawn) | -83.4%
Cc1cccc(CN2CCCC3(CCN(CC4CCCO4)CC3)C2)n1 (stereo not drawn) | -121%
Cn1ncc2c1CN(Cc1cccnc1)CC2COCC1CC1 (stereo not drawn) | -10.7%
COCCN1CCOCC2(C1)CN(C(=O)c1conc1C)CCO2 (stereo not drawn) | 7.1%
CN(C)c1ccc(CN2C[C@@H]3CC[C@H]2CN(C2CCOCC2)C3)cn1 | -3.62%
